How the values were obtained:
[1] = target: T1, N-formyl peptide receptor 3 (Homo sapiens, UniProt P25089); test: Agonist activity at FPR3 (unknown origin) transfected in human HL60 cells assessed as induction of Ca2+ mobilization; format: cell-based, HL-60
T1 sequence (P25089 whole entry): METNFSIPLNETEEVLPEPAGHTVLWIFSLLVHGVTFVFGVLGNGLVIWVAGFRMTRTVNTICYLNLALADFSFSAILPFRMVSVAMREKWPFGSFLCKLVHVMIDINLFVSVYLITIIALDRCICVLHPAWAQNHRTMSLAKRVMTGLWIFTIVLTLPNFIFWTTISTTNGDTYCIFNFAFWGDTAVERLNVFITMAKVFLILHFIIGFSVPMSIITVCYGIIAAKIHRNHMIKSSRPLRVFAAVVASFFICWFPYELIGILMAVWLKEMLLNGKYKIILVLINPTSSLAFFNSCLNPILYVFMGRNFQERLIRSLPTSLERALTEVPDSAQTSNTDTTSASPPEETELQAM

[2] = target: T2, N-formyl peptide receptor 2 (Homo sapiens, UniProt P25090); test: Agonist activity at FPR2 (unknown origin) transfected in human HL60 cells assessed as induction of Ca2+ mobilization; format: functional, cell-based, HL-60
T2 sequence (P25090 whole entry): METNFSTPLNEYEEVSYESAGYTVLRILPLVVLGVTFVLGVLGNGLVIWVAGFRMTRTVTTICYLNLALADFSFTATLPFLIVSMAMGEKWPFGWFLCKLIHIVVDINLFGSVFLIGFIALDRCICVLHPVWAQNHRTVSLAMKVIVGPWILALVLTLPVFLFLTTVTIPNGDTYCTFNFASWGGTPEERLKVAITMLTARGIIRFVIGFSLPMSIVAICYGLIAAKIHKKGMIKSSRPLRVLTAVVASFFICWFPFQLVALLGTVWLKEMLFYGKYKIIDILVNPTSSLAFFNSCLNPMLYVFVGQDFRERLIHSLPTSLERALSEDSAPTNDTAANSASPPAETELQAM

HL-60 [3] = test: Effect on Ca2+ mobilization in human wild type HL60 cells; format: functional, cell-based
Summary of the method: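 Wild-type, non-transfected HL-60 cells, grown without G418, were run in the same Fluo-4 Ca2+ flux assay. Fluorescence was monitored every 5 s for 240 s at room temperature.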

HL-60 [4] = test: Cytotoxicity against human wild type HL60 cells at 5 to 20 uM after 60 mins by CellTitre-Glo luminescent assay; format: cell-based; conditions: hl-60, 1 h
Summary of the method: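 Wild-type HL-60 cells at 3×10^4 cells/well were exposed to 5, 10 or 20 µM compound for 60 min at 37 °C in 5% CO2. Samples were equilibrated to room temperature for 30 min before the CellTiter-Glo luminescence read. Triplicate samples; the experiment was representative of two.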

fMet-Leu-Phe receptor = target: T3, fMet-Leu-Phe receptor (Homo sapiens, UniProt P21462); test: Agonist activity at FPR1 (unknown origin) transfected in human HL60 cells assessed as induction of Ca2+ mobilization; format: functional, cell-based, HL-60
T3 sequence (P21462 whole entry): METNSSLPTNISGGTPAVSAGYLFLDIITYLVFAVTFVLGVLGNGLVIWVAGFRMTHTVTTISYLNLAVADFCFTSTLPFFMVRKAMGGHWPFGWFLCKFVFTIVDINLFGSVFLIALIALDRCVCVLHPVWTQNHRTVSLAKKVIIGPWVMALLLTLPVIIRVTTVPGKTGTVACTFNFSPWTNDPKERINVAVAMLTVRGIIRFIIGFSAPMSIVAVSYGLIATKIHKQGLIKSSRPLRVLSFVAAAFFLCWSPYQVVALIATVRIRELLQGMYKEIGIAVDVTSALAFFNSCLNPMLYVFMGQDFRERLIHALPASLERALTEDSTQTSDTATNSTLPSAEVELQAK

[5] = target: fMet-Leu-Phe receptor 1/2 (Homo sapiens) (UniProt P21462+P25090); test: Agonist activity at FPR1/FPR2 in human neutrophils assessed as induction of Ca2+ mobilization relative to fMLF; format: functional
Summary of the method: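 Neutrophils from healthy donors were isolated by dextran sedimentation, Histopaque 1077 gradient and hypotonic red cell lysis. […] Peak response was normalized to 5 nM fMLF as 100%. EC50 comes from 5–6 point curves, mean of three experiments with different donors.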

[6] = target: T4, fMet-Leu-Phe receptor (Homo sapiens) (UniProt P21462); test: Agonist activity at FPR1 (unknown origin) transfected in human HL60 cells assessed as induction of Ca2+ mobilization relative to fMLF; format: functional, cell-based; conditions: HL-60
T4 sequence (whole entry): T3 sequence (P21462 whole entry)
Summary of the method: (§1)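 Same Fluo-4 Ca2+ flux in transfected HL-60 cells. The peak fluorescence change over baseline was normalized to 5 nM fMLF for FPR1 cells and to 5 nM WKYMVm for FPR2 and FPR3 cells, each taken as 100%. Efficacy was read from 5–6 point dose-response curves.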

[7] = target: T5, N-formyl peptide receptor 2 (Homo sapiens) (UniProt P25090); test: Agonist activity at FPR2 (unknown origin) transfected in human HL60 cells assessed as induction of Ca2+ mobilization relative to WKYMVm; format: functional, cell-based; conditions: HL-60; summary of the method: as §1
T5 sequence (whole entry): T2 sequence (P25090 whole entry)

Row | EC50 [1] [µM] | EC50 [2] [µM] | EC50 (HL-60 [3]) [µM] | EC50 (fMet-Leu-Phe receptor) [µM] | Efficacy [5] [%] | Efficacy [6] [%] | Efficacy [7] [%] | SMILES | Activity (HL-60 [4])
1 | > 50 | > 50 | > 50 | > 50 |  |  |  | COc1ccc(Cc2cc(Cc3ccccc3)nn(CC(=O)Nc3ccc(Br)cc3)c2=O)cc1 | Non-toxic
2 | > 50 | > 50 | > 50 | > 50 |  |  |  | COc1cccc(Cc2cc(-c3ccc(C)cc3)nn(CC(=O)Nc3ccc(F)cc3)c2=O)c1 | Non-toxic
3 | > 50 | > 50 | > 50 | > 50 |  |  |  | Cc1cc(Cc2ccccc2)c(=O)n(CC(=O)Nc2ccc(F)cc2)n1 | Non-toxic
4 | > 50 | > 50 | > 50 | > 50 |  |  |  | COc1cccc(Cc2cc(-c3ccccc3)nn(CC(=O)Nc3ccc4c(c3)OCO4)c2=O)c1 | Non-toxic
5 | > 50 | > 50 | > 50 | > 50 |  |  |  | COc1cccc(Cc2cc(-c3cccs3)nn(CC(=O)Nc3ccc4c(c3)OCO4)c2=O)c1 | Non-toxic
6 | > 50 |  | > 50 |  | 90 | 100 |  | Cc1cc(Cc2cccc(Cl)c2)c(=O)n(CC(=O)Nc2ccc(Br)cc2)n1 | Non-toxic
7 | > 50 | > 50 | > 50 | > 50 |  |  |  | COc1cc(Cc2cc(C)nn(CC(=O)Nc3ccc(Br)cc3)c2=O)cc(OC)c1 | Non-toxic
8 | > 50 |  | > 50 |  | 65 | 80 |  | COc1cccc(Cc2cc(C3CCCCC3)nn(CC(=O)Nc3ccc(Br)cc3)c2=O)c1 | Non-toxic
9 | > 50 | > 50 | > 50 | > 50 |  |  |  | COc1ccc(-c2cc(Cc3cccc(OC)c3)c(=O)n(CC(=O)Nc3ccc(F)cc3)n2)cc1 | Non-toxic
10 | > 50 |  | > 50 |  |  | 115 | 85 | Cc1cc(N)c(=O)n(CC(=O)Nc2ccc(Br)cc2)n1 | Non-toxic
11 | > 50 | > 50 | > 50 | > 50 |  |  |  | COc1ccc(Cc2cc(-c3ccc(OC)cc3)nn(CC(=O)Nc3ccc(Br)cc3)c2=O)cc1 | Non-toxic
12 | > 50 | > 50 | > 50 | > 50 |  |  |  | COc1ccc(Cc2cc(-c3ccc(C)cc3)nn(CC(=O)Nc3ccc(Br)cc3)c2=O)cc1 | Non-toxic
13 | > 50 | > 50 | > 50 | > 50 |  |  |  | COc1cccc(Cc2cc(-c3ccc(F)cc3)nn(CC(=O)Nc3ccc(F)cc3)c2=O)c1 | Non-toxic
14 | > 50 | > 50 | > 50 | > 50 |  |  |  | COc1cccc(Cc2cc(-c3cccs3)nn(CC(=O)Nc3ccc(F)cc3)c2=O)c1 | Non-toxic
15 | > 50 | > 50 | > 50 | > 50 |  |  |  | COc1cccc(Cc2cc(-c3ccc(Cl)cc3)nn(CC(=O)Nc3ccc(F)cc3)c2=O)c1 | Non-toxic
16 | > 50 | > 50 | > 50 | > 50 |  |  |  | COc1cccc(Cc2cc(-c3ccc(Cl)cc3)nn(CC(=O)Nc3ccc4c(c3)OCO4)c2=O)c1 | Non-toxic
17 | > 50 | > 50 | > 50 | > 50 |  |  |  | Cc1ccc(=O)n(CC(=O)Nc2ccc(I)cc2)n1 | Non-toxic

Row | EC50 [1] [µM] | EC50 [2] [µM] | EC50 (HL-60 [3]) [µM] | EC50 (fMet-Leu-Phe receptor) [µM] | Efficacy [5] [%] | Efficacy [6] [%] | Efficacy [7] [%] | SMILES | Activity (HL-60 [4])
18 | > 50 |  | > 50 |  | 130 | 110 |  | Cc1cc(Cc2cccc(F)c2)c(=O)n(CC(=O)Nc2ccc(Br)cc2)n1 | Non-toxic
19 | > 50 | > 50 | > 50 | > 50 |  |  |  | COc1cccc(Cc2cc(-c3ccccc3)nn(CC(=O)Nc3ccc(F)cc3)c2=O)c1 | Non-toxic
20 | > 50 | > 50 | > 50 | > 50 |  |  |  | COc1ccc(-c2cc(Cc3cccc(OC)c3)c(=O)n(CC(=O)Nc3ccc4c(c3)OCO4)n2)cc1 | Non-toxic
21 | > 50 | > 50 | > 50 | > 50 |  |  |  | COc1ccc(Cc2cc(-c3ccc(Cl)cc3)nn(CC(=O)Nc3ccc(Br)cc3)c2=O)cc1 | Non-toxic
22 | > 50 | > 50 | > 50 | > 50 |  |  |  | CC1=NN(CC(=O)Nc2ccc(I)cc2)C(=O)CC1 | Non-toxic
23 | > 50 |  | > 50 |  | 70 | 55 |  | COc1ccc(-c2cc(C)nn(CC(=O)Nc3ccc(Br)cc3)c2=O)cc1 | Non-toxic
24 | > 50 | > 50 | > 50 | > 50 |  |  |  | COc1ccc(Cc2cc(-c3cccs3)nn(CC(=O)Nc3ccc(Br)cc3)c2=O)cc1 | Non-toxic
25 | > 50 | > 50 | > 50 | > 50 |  |  |  | COc1ccc(Cc2cc(-c3ccc(F)cc3)nn(CC(=O)Nc3ccc(Br)cc3)c2=O)cc1 | Non-toxic
26 | > 50 | > 50 | > 50 | > 50 |  |  |  | Cc1cc(Cc2ccc(C(F)(F)F)cc2)c(=O)n(CC(=O)Nc2ccc(Br)cc2)n1 | Non-toxic
27 | > 50 | > 50 | > 50 | > 50 |  |  |  | Cc1cc(Cc2ccc(C#N)cc2)c(=O)n(CC(=O)Nc2ccc(Br)cc2)n1 | Non-toxic
28 | > 50 | > 50 | > 50 | > 50 |  |  |  | Cc1cc(NC(=O)c2ccc(Br)cc2)c(=O)n(CC(=O)Nc2ccc(Br)cc2)n1 | Non-toxic
29 | > 50 |  | > 50 |  | 75 | 80 |  | COc1cc(Cc2cc(C)nn(CC(=O)Nc3ccc(I)cc3)c2=O)cc(OC)c1 | Non-toxic
30 | > 50 | > 50 | > 50 | > 50 |  |  |  | Cc1cc(Cc2cccc(Br)c2)c(=O)n(CC(=O)Nc2ccc(Br)cc2)n1 | Non-toxic
31 | > 50 | > 50 | > 50 | > 50 |  |  |  | COc1cccc(Cc2cc(-c3ccc(F)cc3)nn(CC(=O)Nc3ccc4c(c3)OCO4)c2=O)c1 | Non-toxic
32 | > 50 | > 50 | > 50 | > 50 |  |  |  | COc1cccc(Cc2cc(-c3ccc(C)cc3)nn(CC(=O)Nc3ccc4c(c3)OCO4)c2=O)c1 | Non-toxic
33 | > 50 | > 50 | > 50 | 13.8 |  | 20 |  | Cc1cc(Cc2cccc3ccccc23)c(=O)n(CC(=O)Nc2ccc(Br)cc2)n1 | Non-toxic

— ChEMBL document CHEMBL2390925, “Further studies on 2-arylacetamide pyridazin-3(2H)-ones: design, synthesis and evaluation of 4,6-disubstituted analogs as formyl peptide receptors (FPRs) agonists” (Eur J Med Chem, 2013)
